Measurements reported in ChEMBL document CHEMBL1128269, “Synthesis and biological evaluation of NK1 antagonists derived from L-tryptophan” (J Med Chem, 1995).

How the values were obtained:
[1] = biological target: T1, Substance-P receptor (Homo sapiens, UniProt P25103); assay: Binding affinity against human Tachykinin receptor 1 expressed in CHO cells was measured by its ability to displace [125I]- Tyr-8 substance P.; format: cell-based
[2] = biological target: Substance-P receptor (Homo sapiens, UniProt P25103, Q165A); assay: Binding affinity against Gln165Ala mutant type human Tachykinin receptor 1 expressed in CHO cells was measured by its ability to displace [125I]- Tyr-8 substance P.; format: cell-based
Sequence of Substance-P receptor (Homo sapiens, UniProt P25103, Q165A) (P25103 whole entry Q165A): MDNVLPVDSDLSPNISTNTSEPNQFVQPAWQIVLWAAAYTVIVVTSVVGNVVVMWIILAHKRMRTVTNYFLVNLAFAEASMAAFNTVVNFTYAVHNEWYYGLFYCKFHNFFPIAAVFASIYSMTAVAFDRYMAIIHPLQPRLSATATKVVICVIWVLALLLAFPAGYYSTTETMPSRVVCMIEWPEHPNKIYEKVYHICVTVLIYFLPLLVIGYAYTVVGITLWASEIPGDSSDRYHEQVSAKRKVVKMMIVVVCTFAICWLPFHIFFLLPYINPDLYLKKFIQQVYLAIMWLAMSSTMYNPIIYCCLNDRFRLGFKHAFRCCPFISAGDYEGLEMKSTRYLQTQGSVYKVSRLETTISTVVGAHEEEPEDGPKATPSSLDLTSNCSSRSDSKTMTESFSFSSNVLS

[3] = biological target: T1, Substance-P receptor; assay: Binding affinity against wild type human Tachykinin receptor 1 expressed in CHO cells was measured by its ability to displace [125I]- Tyr-8 substance P.; format: cell-based
[4] = tested on: Mustela putorius furo; assay: Maximum change in the mean arterial blood pressure in the anesthetized ferret of substance P at 1 mg/Kg intravenous bolus; format: functional
In short: (§1)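 Ferrets were anesthetized with sodium pentobarbitone (40 mg/kg ip), maintained with sodium barbitalone (300 mg/kg ip), tracheally cannulated and ventilated with room air. Blood pressure was recorded via the femoral artery. Rising cumulative iv bolus doses (vehicle: distilled water, 1 mL/kg, or PEG, 0.5 mL/kg) went in via the femoral vein, with vehicle controls. Maximum change in mean arterial pressure is mean ± SD, n≥3.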

[5] = tested on: Cavia porcellus; assay: Inhibition of substance P-induced dermal plasma extravasation in the guinea pig 1 hr after oral dose; format: functional; details: PIG1, Plasma, read-out: ID50 (the source's name)
In short: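 Guinea pigs were dosed orally 1 h before 0.5 pmol substance P was injected into the dorsal skin. Evans blue was given iv before the challenge. Plasma leakage was quantified from dye levels in the skin around the injection sites, and ID50 was expressed in mg/kg.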

[6] = tested on: Mustela putorius furo; assay: Effect on heart rate of substance P antagonist was determined as change heart rate in the anesthetized ferret at 3 mg/Kg intravenous bolus; format: functional
In short: (§2)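 Ferrets anesthetized with sodium pentobarbitone (40 mg/kg ip), maintained with sodium barbitalone (300 mg/kg ip); tracheal cannula with artificial ventilation on room air; femoral artery cannulated for recording, femoral vein for dosing. Rising cumulative iv bolus doses, in distilled water (1 mL/kg) or poly(ethylene glycol) (0.5 mL/kg), with matched vehicle controls. Change in heart rate, mean ± SD of at least three determinations.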

[7] = tested on: Mustela putorius furo; assay: Effect on heart rate of substance P antagonist was determined as change heart rate in the anesthetized ferret at 0.1 mg/Kg intravenous bolus; format: functional; in short: as §2
[8] = tested on: Mustela putorius furo; assay: Effect on heart rate of substance P antagonist was determined as change heart rate in the anesthetized ferret at 0.3 mg/Kg intravenous bolus; format: functional; in short: as §2
[9] = tested on: Mustela putorius furo; assay: Effect on heart rate of substance P antagonist was determined as change heart rate in the anesthetized ferret at 1 mg/Kg intravenous bolus; format: functional; in short: as §2
[10] = tested on: Mustela putorius furo; assay: Maximum change in the mean arterial blood pressure in the anesthetized ferret of substance P at 0.1 mg/Kg intravenous bolus; format: functional
In short: (§3)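 Pentobarbitone-induced (40 mg/kg ip), barbitalone-maintained (300 mg/kg ip) ferret anesthesia; trachea cannulated, ventilated with room air; blood pressure recorded via femoral artery, compounds given via femoral vein as rising cumulative iv boluses in distilled water (1 mL/kg) or poly(ethylene glycol) (0.5 mL/kg), matched vehicle controls. Maximum change in mean arterial pressure, mean ± SD, at least three determinations.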

[11] = tested on: Mustela putorius furo; assay: Maximum change in the mean arterial blood pressure in the anesthetized ferret of substance P at 0.3 mg/Kg intravenous bolus; format: functional; in short: as §3
[12] = tested on: Mustela putorius furo; assay: Maximum change in the mean arterial blood pressure in the anesthetized ferret of substance P at 3 mg/Kg intravenous bolus; format: functional; in short: as §1
[13] = tested on: Mustela putorius furo; assay: Maximum change in the mean arterial blood pressure in the anesthetized ferret of substane P at 0.1 mg/Kg intravenous bolus; format: functional; in short: as §3
[14] = tested on: Mustela putorius furo; assay: Maximum change in the mean arterial blood pressure in the anesthetized ferret of substane P at 0.3 mg/Kg intravenous bolus; format: functional; in short: as §3
[15] = tested on: Mustela putorius furo; assay: Maximum change in the mean arterial blood pressure in the anesthetized ferret of substane P at 1 mg/Kg intravenous bolus; format: functional; in short: as §3
[16] = tested on: Mustela putorius furo; assay: Maximum change in the mean arterial blood pressure in the anesthetized ferret of substane P at 3 mg/Kg intravenous bolus; format: functional; in short: as §3

T1 sequence (P25103 whole entry): as the sequence (P25103 whole entry Q165A) above, with A165Q counted along it

CN(C)CCCCC(=O)N[C@@H](Cc1c[nH]c2ccccc12)C(=O)CCc1cc(C(F)(F)F)cc(C(F)(F)F)c1
IC50 [1]: 0.6 nM

O=C(CN1CCOCC1)N[C@@H](Cc1c[nH]c2ccccc12)C(=O)CCc1cc(C(F)(F)F)cc(C(F)(F)F)c1
IC50 [2]: 4 nM
IC50 [1]: 3.5 nM
IC50 [3]: 2 nM

O=C(Cc1ccncc1)N[C@@H](Cc1c[nH]c2ccccc12)C(=O)CCc1cc(C(F)(F)F)cc(C(F)(F)F)c1
MABP [4]: -20
ED50 [5]: 1.9 mg/kg
IC50 [2]: 10 nM
IC50 [1]: 0.5 nM
IC50 [3]: 0.4 nM

O=C(Cc1cnc[nH]1)N[C@@H](Cc1c[nH]c2ccccc12)C(=O)CCc1cc(C(F)(F)F)cc(C(F)(F)F)c1
IC50 [1]: 3.8 nM

O=C(CCN1CCCCC1)N[C@@H](Cc1c[nH]c2ccccc12)C(=O)CCc1cc(C(F)(F)F)cc(C(F)(F)F)c1
IC50 [1]: 0.6 nM

O=C(CCc1cc(C(F)(F)F)cc(C(F)(F)F)c1)[C@H](Cc1c[nH]c2ccccc12)NC(=O)C12CCN(CC1)CC2
Change in heart rate [6]: 1
Change in heart rate [7]: 3
Change in heart rate [8]: 2
Change in heart rate [9]: 1
MABP [10]: 2
MABP [11]: 4
MABP [4]: 18
MABP [12]: 34
ED50 [5]: 1.8 mg/kg
IC50 [2]: 8 nM
IC50 [1]: 0.9 nM
IC50 [3]: 1 nM

CN(C)CCC(=O)N[C@@H](Cc1c[nH]c2ccccc12)C(=O)CCc1cc(C(F)(F)F)cc(C(F)(F)F)c1
ED50 [5]: 10 mg/kg

O=C(CCc1ccncc1)N[C@@H](Cc1c[nH]c2ccccc12)C(=O)CCc1cc(C(F)(F)F)cc(C(F)(F)F)c1
IC50 [1]: 0.47 nM

O=C(CCCN1CCCC1)N[C@@H](Cc1c[nH]c2ccccc12)C(=O)CCc1cc(C(F)(F)F)cc(C(F)(F)F)c1
IC50 [1]: 0.3 nM

CC(=O)N[C@H](COCc1cc(C)cc(C)c1)Cc1c[nH]c2ccccc12
IC50 [1]: 767 nM

Cc1cc(C)cc(CN(C)C(=O)[C@H](Cc2c[nH]c3ccccc23)NC(=O)c2ccccc2)c1
IC50 [1]: 1030 nM

CN(C)CCCC(=O)N[C@@H](Cc1c[nH]c2ccccc12)C(=O)CCc1cc(C(F)(F)F)cc(C(F)(F)F)c1
ED50 [5]: 4 mg/kg
IC50 [1]: 0.7 nM

FC(F)(F)c1cccc(CO[C@H]2C3CCN(CC3)[C@H]2C(c2ccccc2)c2ccccc2)c1
IC50 [2]: 2100 nM
IC50 [1]: 53 nM
IC50 [3]: 53 nM

O=C(CCCN1CCOCC1)N[C@@H](Cc1c[nH]c2ccccc12)C(=O)CCc1cc(C(F)(F)F)cc(C(F)(F)F)c1
IC50 [2]: 1.4 nM
IC50 [1]: 0.17 nM
IC50 [3]: 0.24 nM

O=C(CCC1CCNCC1)N[C@@H](Cc1c[nH]c2ccccc12)C(=O)CCc1cc(C(F)(F)F)cc(C(F)(F)F)c1
IC50 [1]: 0.37 nM

COc1ccccc1CN[C@H]1C2CCN(CC2)[C@H]1C(c1ccccc1)c1ccccc1 [CP-96345]
Change in heart rate [6]: 65
Change in heart rate [7]: 7
Change in heart rate [8]: 13
Change in heart rate [9]: 21
MABP [13]: 11
MABP [14]: 21
MABP [15]: 46
MABP [16]: 63

COc1ccccc1CN[C@H]1CCCN[C@H]1c1ccccc1 [CP-99994]
MABP [10]: 10
MABP [11]: 13
MABP [4]: 12
ED50 [5]: 1.6 mg/kg
